An excerpt weighted towards active compounds, which were near 3.9% of everything screened.
UPR CHOP act = activators of apoptotic arm of unfolded protein response (CHOP). CHO-CHOP luciferase reporter, UPR activation, luminescence; percent of tunicamycin response over DMSO baseline. activation, % at 10 µM. 0.34% of 330,000 active;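 active means at 10 µM dose, activation of 40% or more, normalized to positive control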;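 further: 100% = tunicamycin at 10 µg/mL and 0% = DMSO alone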
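System: CHO CHOP reporter cells. Amount: 500 cells per well. Buffer or medium: F12 medium, 10% FBS. Compound dosing: one dose, 10 µM in 0.5% DMSO. Incubation: 6 h compound exposure at 37 °C after overnight seeding. Technique: Steady-Glo luciferase luminescence. Benchmarks: tunicamycin and DMSO controls.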
697 NFkB inh = lowers PMA/ionomycin-induced NF-kB signal in 697 B cells | 697 B-cell NF-kB luciferase reporter, 16 h | inhibition, % at 4 µM | 0.33% of 330,000 active; in the data active means inhibition above about 35%
Gli-Sufu antag = blocks Gli-Sufu signaling in a luciferase reporter; Sufu-KO-LIGHT fibroblasts, Gli luciferase reporter luminescence; inhibition, % at 5 µM; AID 588413; 0.74% of 340,000 active;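 active means inhibition above about 55%, limit read from the data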;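 further: 0% = DMSO-treated cells and 100% = wells with medium but no cells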
UPR XBP1 act = adaptive UPR (XBP1) activation; AID 463104; 0.33% of 330,000 active; activation, % at 20 µM; CHO-XBP1 luciferase reporter, IRE1-XBP1 UPR activation, luminescence; percent of tunicamycin response, DMSO as zero;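 active means versus positive control, 20 µM dose yields 30% or more activation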;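 further: 100% = tunicamycin at 10 µg/mL and 0% = DMSO only wells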
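Material: IRE1-XBP1 luciferase reporter CHO line / Quantity: one thousand reporter cells per well / Buffer or medium: F12 with 10% serum / Compound: 20 µM single concentration, DMSO 1% / Times: 6 h treatment, 37 °C / Detection: Steady-Glo luciferase glow luminescence, 10 min after reagent addition / Benchmarks: tunicamycin high, DMSO low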
CHOP inhibitor = inhibitors of CHOP induction in ER stress response | CHO-K1 CHOP-promoter luciferase, tunicamycin-induced, 15-18 h | inhibition, % at 10 µM | 3.8% of 220,000 active | AID 2732;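 active means compounds that reduced the stress-induced luciferase reporter signal by more than about 70% of percent inhibition, limit read from the data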;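 further: 0% = tunicamycin plus vehicle and 100% = wells without tunicamycin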
Jurkat NFkB inh = inhibitors of the PMA/ionomycin-induced NF-kB reporter in Jurkat cells. inhibition, % at 4 µM. AID 435003. PMA/ionomycin-induced NF-kB luciferase reporter, luminescence. 0.53% of 330,000 active; in the data active means inhibition above about 50%
Gli antag conf = confirmation of Gli-SUFU pathway antagonists; shares compounds with Gli-Sufu antag; Sufu-KO-LIGHT cells, Gli luciferase reporter, luminescence; inhibition, % at 5 µM; 40% of 2,500 active;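 active means mean inhibition at 5 µM reaching about 45%, limit read from the data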;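 further: plate controls were DMSO-treated cells for no effect and wells lacking cells for full effect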
Gli cytotox = counter-screen for Gli-SUFU antagonists: cytotoxicity; shares compounds with Gli-Sufu antag; Sufu-KO-LIGHT cells cytotoxicity, ATP luminescence; cytotoxicity, % at 5 µM; 32% of 2,500 active; AID 651994;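 active means mean cytotoxicity at 5 µM above about 25%, limit read from the data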;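 further: cells exposed to compound overnight for roughly 16 to 18 hours; plate controls were DMSO wells with cells for no effect and medium without cells for full effect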
Wnt3a cs = Wnt3a reporter inhibition counter-screen; inhibition, % at 6.25 µM; shares compounds with Gli-Sufu antag; Wnt-LIGHT cells, Wnt3a-driven luciferase reporter, luminescence; 20% of 2,500 active;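 active means mean inhibition above about 25%, limit read from the data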
Numbers without * were called inactive; nt = no result shown.

SMILES	UPR CHOP act	697 NFkB inh	Gli-Sufu antag	UPR XBP1 act	CHOP inhibitor	Jurkat NFkB inh	Gli antag conf	Gli cytotox	Wnt3a cs
CCOc1cccc(N2C(=O)/C(=C/c3ccco3)C(=O)NC2=S)c1	1	-7	55*	-3	nt	1	12	0	5
Cc1cccc(-n2c(O)c(C=Nc3ccc(Br)cn3)c(=O)[nH]c2=O)c1	1	19	3	-2	10	-4	nt	nt	nt
C[C@@H]1O[C@H](C[N+](C)(C)C)C[C@H]1O	nt	nt	nt	nt	0	nt	nt	nt	nt
CCOP(=O)(CCP(=O)(OCC)OCC)OCC.C[CH2][Sn]([Cl])([Cl])[CH2]C	nt	nt	63*	nt	nt	nt	63*	14	-25
COc1ccccc1/C=C1\C(=O)NC(=S)N(c2ccccc2)C1=O	1	16	-4	-6	nt	-18	nt	nt	nt
Cc1ccc(N2C(=O)NC(=O)/C(=C\c3cc(C)n(-c4sc5c(c4C#N)CCCC5)c3C)C2=O)cc1	0	-3	59*	1	20	-2	53*	42*	-45
